Bounds are passed on as bounds.

In assay [1] the test system is HCT-116. The assay can be described thus: Antiproliferative activity against wildtype p53 expressing human HCT-116 cells assessed as inhibition of cell growth incubated for 48 hrs by SRB assay. Format: functional, cell-based. The essentials: (§1)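 Isogenic HCT116 p53+/+ and p53−/− pair from B. Vogelstein, grown as monolayers in RPMI-1640 with 2 mM L-glutamine and 10% heat-inactivated FBS at 37 °C, 5% CO2. Cells seeded at 5 × 10^3 per well for 24 h, then given serial dilutions from 0.2 to 50 μM for 48 h. IC50 read by sulforhodamine B staining.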
(In SRB staining, fixed cells bind dye roughly in proportion to their protein.)

For assay [2], the system named is HCT-116. Briefly: Antiproliferative activity against human HCT-116 cells expressing p53-/- assessed as inhibition of cell growth incubated for 48 hrs by SRB assay. Format: functional, cell-based. The essentials: as §1
The test system of a further assay is PANC-1. Briefly: Antiproliferative activity against human PANC-1 cells assessed as inhibition of cell growth incubated for 48 hrs by SRB assay. Particulars: PANC-1, 48 h. In kind it is functional, cell-based. The essentials:
(§2)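 MDA-MB-231 and PANC-1 cells grown in high-glucose DMEM (4.5 g L−1) with L-glutamine, sodium pyruvate and 10% heat-inactivated FBS at 37 °C, 5% CO2. After seeding 5 × 10^3 cells per well for 24 h, cells received serial dilutions of 0.2–50 μM for 48 h. IC50 by SRB. Mean ± SD of 3 independent experiments.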

A further assay has as its system MDA-MB-231. The assay can be described thus: Antiproliferative activity against human MDA-MB-231 cells assessed as inhibition of cell growth incubated for 48 hrs by SRB assay. In kind it is functional, cell-based. Particulars: MDA-MB-231, 48 h. The essentials: as §2
The test system of a further assay is A-375. Briefly: Antiproliferative activity against human A-375 cells assessed as inhibition of cell growth incubated for 48 hrs by SRB assay. Conditions: A-375, 48 h. In kind it is functional, cell-based. The essentials:
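A375 melanoma cells grown as monolayers in RPMI-1640 with 2 mM L-glutamine and 10% heat-inactivated FBS at 37 °C, 5% CO2. Seeded at 5 × 10^3 cells per well for 24 h, then exposed to serial dilutions (0.2–50 μM) for 48 h. IC50 determined by SRB. Mean ± SD of 3 independent experiments.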

Assay [3] has as its system HCT-116. The assay can be described thus: Potency index, ratio of test compound IC50 to MANIO IC50 for antiproliferative activity against wildtype p53 expressing human HCT-116 cells assessed as inhibition of cell growth incubated for 48 hrs by SRB assay.
Assay [4] is described as follows: Selectivity ratio of IC50 for antiproliferative activity against human HCT-116 cells expressing p53-/- to IC50 for antiproliferative activity against wildtype p53 expressing human HCT-116 cells. In kind it is functional.
The mark [5] stands for this setting: Homo sapiens, HCT-116, 48 h, read-out: IC50.

On to `Cc1c(CO)cc2n1[C@@H](c1ccccc1)SC2`, for which the IC50 (in general, the concentration that inhibits the measured activity by half) was 6.68 µM with HCT-116 [1] (setting [5]); over 50 µM in the assay with HCT-116 [2] (setting [5]); over 50 µM in the assay with PANC-1; over 50 µM with MDA-MB-231; 39.5 µM with A-375.

As to `Cc1cc(CO)c2n1[C@@H](c1ccccc1)SC2`, the figures for the half-inhibitory concentration (IC50) in the assay with HCT-116 [1] (setting [5]) and with HCT-116 [2] (setting [5]) were 29.3 µM and over 50 µM, respectively.

Take `Cc1c(CO)c(CO)c2n1[C@@H](c1ccccc1)SC2`: the IC50 with HCT-116 [1] (setting [5]) is 5.11 µM; with HCT-116 [2] (setting [5]), 51.8 µM; with PANC-1 it was 33.1 µM; in the assay on MDA-MB-231 it was over 50 µM; with A-375 it was 14.5 µM. The “Ratio IC50” value in the assay on HCT-116 [3] is given as 5.

As for `Cc1c(CO)c(CO)c2n1[C@H](c1ccccc1)SC2`, the IC50 is 48.2 µM in the assay with HCT-116 [2] (setting [5]), 42.1 µM in the assay on PANC-1, over 50 µM in the assay on MDA-MB-231 and 13.2 µM in the assay with A-375. Besides, the “Ratio IC50” value in assay [4] was about 50.

Turning to `Cc1c(CO)cc2n1CSC2`, the IC50 in the assay with HCT-116 [1] (setting [5]) is 28.3 µM; in the assay on HCT-116 [2] (setting [5]) it was over 50 µM.

Take `COc1cc([C@H]2SCc3c(CO)c(CO)c(C)n32)cc(OC)c1OC`: the IC50 with HCT-116 [1] (setting [5]) and in the assay on HCT-116 [2] (setting [5]) was over 50 µM in each case.

With `OCc1cn2c(c1CO)CS[C@@H]2c1ccccc1`, the IC50 was 20.3 µM with HCT-116 [1] (setting [5]) and over 50 µM in the assay on HCT-116 [2] (setting [5]).

Regarding `COc1ccc([C@H]2SCc3c(CO)c(CO)c(C)n32)cc1`, the IC50 in the assay with HCT-116 [1] (setting [5]) is 4.61 µM; with HCT-116 [2] (setting [5]), over 50 µM; in the assay on PANC-1, over 50 µM; with MDA-MB-231, over 50 µM; in the assay on A-375 it was over 50 µM.

For `Cc1c(CO)c(CO)c2n1[C@@H](c1ccc(O)cc1)SC2`, the IC50 is 16.6 µM with HCT-116 [1] (setting [5]) and over 50 µM in the assay with HCT-116 [2] (setting [5]).

As to `Cc1c(CO)c(CO)c2n1[C@H](c1ccccc1)SC2(C)C`, the results for the IC50 with HCT-116 [1] (setting [5]) and with HCT-116 [2] (setting [5]) were 24.3 µM and 22.2 µM, respectively.

In the case of `Cc1cc(CO)c2n1[C@H](c1ccccc1)SC2`, the IC50 is 0.14 µM in the assay with HCT-116 [1] (setting [5]); 18.1 µM in the assay with HCT-116 [2] (setting [5]); over 50 µM with PANC-1; over 50 µM in the assay on MDA-MB-231; over 50 µM with A-375. The Ratio IC50 in assay [4] came out at 129.

As for `Cc1c(CO)c(CO)c2n1[C@@H](C)SC2`, the IC50 with HCT-116 [1] (setting [5]) turned out to be 33.3 µM; in the assay on HCT-116 [2] (setting [5]), 46.2 µM.

For the compound `COc1ccc([C@@H]2SCc3c(CO)c(CO)c(C)n32)cc1`, the IC50 in the assay on HCT-116 [1] (setting [5]) was 1.47 µM; in the assay with HCT-116 [2] (setting [5]), 23.5 µM; with PANC-1, over 50 µM; in the assay on MDA-MB-231, 16.6 µM; with A-375, 22.8 µM.

`OCc1nn2c(c1CO)CSC2`: the IC50 with HCT-116 [1] (setting [5]) and in the assay with HCT-116 [2] (setting [5]) was over 50 µM in each case.

`Cc1c(CO)c(CO)c2n1[C@@H](c1cccc3ccccc13)SC2`: the IC50 result in the assay on HCT-116 [1] (hct-116) and with HCT-116 [2] (hct-116) was “Not Determined(Insoluble)” throughout.

`Cc1c(CO)c(CO)c2n1[C@@H](Cc1ccccc1)SC2`: the values for the half-inhibitory concentration (IC50) in the assay with HCT-116 [1] (setting [5]) and in the assay on HCT-116 [2] (setting [5]) were 16.3 µM and 29.1 µM, respectively.

For the compound `Cc1c(CO)cc2n1[C@H](c1ccccc1)SC2`, the IC50 in the assay with HCT-116 [1] (setting [5]) is 0.99 µM; with HCT-116 [2] (setting [5]), 4.33 µM; in the assay on PANC-1, 35 µM; in the assay with MDA-MB-231, 24.1 µM; in the assay with A-375, 11.8 µM.

As for `Cc1c(CO)c(CO)c2n1[C@@H](c1ccc(F)cc1)SC2`, the IC50 in the assay on HCT-116 [1] (setting [5]) is 4.43 µM; in the assay on HCT-116 [2] (setting [5]), 32.5 µM; in the assay on PANC-1, 20.2 µM; in the assay with MDA-MB-231, over 50 µM; in the assay on A-375, 36.1 µM.

Regarding `Cc1c(CO)c(CO)c2n1[C@H](C)SC2`, the IC50 in the assay on HCT-116 [1] (setting [5]) came to 31.4 µM; in the assay with HCT-116 [2] (setting [5]), 42.7 µM.

Regarding `Cc1c(CO)c(CO)c2n1[C@@H](c1cccc3cccnc13)SC2`, the IC50 in the assay with HCT-116 [1] (setting [5]) is 7.5 µM; in the assay with HCT-116 [2] (setting [5]), over 50 µM; in the assay with PANC-1 it was 17.4 µM; in the assay with MDA-MB-231, over 50 µM; in the assay on A-375, 24.4 µM.

Take `Cc1c(CO)c(CO)c2n1[C@@H](c1ccccc1)S(=O)(=O)C2`: the IC50 is over 15 µM in the assay with HCT-116 [1] (setting [5]) and over 50 µM with HCT-116 [2] (setting [5]).
